In the library only some 2.9% were active in any assay of this set; here they are far more common.
TCR-CD3 inh: inhibitors of human TCR-CD3 interaction | 360,000 compounds, 0.37% hits | inhibition, % at 9.4 µM | TAMRA-labeled TCR probe fluorescence, biochemical | AID 651800; in the data active = inhibition above about 19%;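 also: recombinant mutant TCR 2C K166C tagged with TAMRA read by polarization; 0% = receptor in buffer alone and 100% = receptor with positive control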
mABHD4 FP: inhibits mouse alpha/beta hydrolase domain 4; 370,000 compounds, 0.54% hits; purified mABHD4, FP-Rh probe fluorescence polarization; inhibition, % at 8.92 µM; Q8VD66;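 active = inhibition exceeding the mean over every tested compound plus 3 SD, cut at about 30% in these data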;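 also: 0% = plate median of compound wells and 100% = S159A mutant with DMSO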
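Doses – 8.92 µM, single dose · Material – wild-type mouse ABHD4 protein · Replication – single well per compound (singlicate) · Measure – percent inhibition of probe binding, normalized to plate controls · Schedule – 45 min compound pre-incubation plus 60 min probe step, 25 °C · Detection – fluorescence polarization with parallel and perpendicular emission, 525/598 nm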
PRMT1 inh: PRMT1 (human) inhibition, primary screen; Q99873; recombinant PRMT1, activity-based probe fluorescence polarization; inhibition, % at 2.79 µM; 370,000 compounds, 1.3% hits;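 active = inhibition above about 21% made by adding two undisclosed values, limit read from the data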
HTRA1 inh: blocks human HTRA1 serine peptidase | Q92743 | recombinant HTRA1, FP-rhodamine activity-based probe, fluorescence polarization | inhibition, % at 5.96 µM | 340,000 compounds, 0.5% hits; in the data active = inhibition above about 36%;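 also: 0% = enzyme with DMSO and 100% = wells lacking enzyme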
Target sequence (Q92743 whole entry, looked up): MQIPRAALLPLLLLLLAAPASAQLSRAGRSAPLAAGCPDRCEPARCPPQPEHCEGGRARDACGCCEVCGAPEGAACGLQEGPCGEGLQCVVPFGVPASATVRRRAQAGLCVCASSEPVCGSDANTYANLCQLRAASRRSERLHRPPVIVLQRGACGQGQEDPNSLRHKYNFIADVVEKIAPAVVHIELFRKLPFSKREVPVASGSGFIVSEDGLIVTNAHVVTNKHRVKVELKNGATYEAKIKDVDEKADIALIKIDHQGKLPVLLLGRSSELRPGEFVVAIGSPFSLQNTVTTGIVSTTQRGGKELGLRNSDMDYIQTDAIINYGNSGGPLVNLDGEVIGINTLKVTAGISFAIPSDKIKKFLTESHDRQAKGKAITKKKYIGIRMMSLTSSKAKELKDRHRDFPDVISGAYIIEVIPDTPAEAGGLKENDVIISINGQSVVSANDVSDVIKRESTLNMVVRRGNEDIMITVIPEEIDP
SIAE inh: human SIAE inhibition, primary screen | Q9HAT2 | SIAE FP-Rh probe binding, fluorescence polarization | inhibition, % at 9.66 µM | 370,000 compounds, 0.69% hits | AID 1053197;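 active = inhibition above a cutoff: mean of compounds within the control limits plus 3 SD of those, cut at about 17% in these data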;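 also: 0% = plate median of compound wells and 100% = probe without SIAE protein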
PAD4 FP inh: blocks human protein arginine deiminase 4; recombinant PAD4, RCA probe fluorescence polarization; inhibition, % at 6.36 µM; AID 485272; 330,000 compounds, 0.41% hits;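 active = percent inhibition above a cutoff equal to the mean of all tested compounds plus 3 SD, cut at about 15% in these data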;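 also: 0% = PAD4 with RCA probe and DMSO and 100% = probe without PAD4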
ABHD4 confirm: ABHD4 (mouse) inhibition, FP confirmation. shares compounds with mABHD4 FP. purified mABHD4, FP-Rh probe fluorescence polarization. inhibition, % at 8.92 µM. 1,800 compounds, 55% hits. AID 720658;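 active = mean inhibition across replicates above the hit cutoff set in the primary screen, cut at about 30% in these data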;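 also: 0% = wild-type ABHD4 with DMSO and 100% = catalytically dead S159A mutant with DMSO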
* = called active by the depositor; . = no result given.

SMILES | TCR-CD3 inh | mABHD4 FP | PRMT1 inh | HTRA1 inh | SIAE inh | PAD4 FP inh | ABHD4 confirm
CNc1nc(N)c([N+](=O)[O-])c(Nc2cccc(OC)c2)n1 | . | 1.7 | -2.1 | . | -2.7 | . | .
CCCCc1ccc2nc(NC(=O)c3cccs3)sc2c1 | . | -12.8 | -1.5 | . | -9.5 | . | .
COc1cc(Cl)cc(C(c2c(C(=O)O)[nH]c3ccccc23)c2c(C(=O)O)[nH]c3ccccc23)c1O | 12.2 | 42.6* | 0.0 | 1.6 | 6.8 | 2.2 | 55.2*
Cn1cc(/C=N/NC(=O)c2cc3cc(Br)ccc3o2)c2ccccc21 | -9.0 | -5.5 | 6.7 | . | 1.5 | 2.3 | .
C[C@H](NC(=O)C[C@@H]1C[C@@H]2c3cc(NC(=O)C4CCC4)ccc3O[C@@H]2[C@@H](CO)O1)c1ccccc1 | 3.6 | -3.1 | -6.0 | . | 2.8 | . | .
CN(C)CCOc1ccc(-c2c(-c3ccsc3)sc3ccccc23)cc1 | -5.6 | 33.6* | -4.5 | -21.0 | 15.9 | 1.0 | 38.8*
CC1(C)CC(=O)C/C(=N/Nc2nc3ccccc3s2)C1 | -2.3 | 30.2* | -4.3 | 21.2 | 11.3 | -1.8 | 26.6
CCC(=O)N1CCc2cc(Br)c(S(=O)(=O)NCc3ccccc3OC)cc21 | . | 1.1 | 0.0 | . | 3.2 | . | .
Cc1cc(NN=Cc2ccccn2)nc2ccccc12 | -4.0 | 42.6* | -2.7 | . | 2.5 | . | 26.5
CCOc1cc([N+](=O)[O-])cc(/C=C2/NC(=O)N(Cc3ccccc3F)C2=O)c1O | -3.0 | 30.5* | 5.6 | 26.7 | -6.4 | 1.9 | 54.2*
CCN1CCc2nc(NC(=O)c3ccccc3)sc2C1 | -2.8 | 1.2 | 4.2 | -8.1 | -0.5 | -1.0 | .
COc1cc(/C=C/C(=O)c2ccc(NS(=O)(=O)c3ccc(C)cc3)cc2)ccc1OC(F)F | 0.2 | 14.0 | -0.6 | -51.5 | -26.1 | -5.1 | .
CCCC(=O)NC(c1ccc(N(C)C)cc1)c1c(O)ccc2ccccc12 (centres undefined) | 1.7 | 6.9 | -0.1 | 1.7 | 14.2 | 0.8 | .
O=C(O)Cc1cn(Cc2ccc(F)cc2)c2ccccc12 | -3.1 | 2.2 | -1.3 | -4.1 | 2.1 | -0.5 | .
O=C(Nc1cccc(C(=O)O)c1)/C(=C\c1ccc(F)cc1)NC(=O)c1ccco1 | -6.5 | -4.8 | 1.1 | 4.1 | -2.9 | -2.8 | .
CC(C)(C)/C(O)=C/c1nc2cc(Cl)ccc2oc1=O | -5.1 | 31.8* | 5.2 | 18.3 | -1.0 | -8.2 | 3.2
Cc1cc(Cl)ccc1NNC(=O)c1cccs1 | -3.9 | 3.4 | 2.9 | 3.1 | 4.8 | -0.2 | .
CCCOc1ccccc1-n1sc2c(c1=S)-c1cc(OC)cc3c1N(C(=O)C3=O)C2(C)C | 5.0 | 34.6* | 0.2 | 17.9 | 9.6 | 3.2 | 60.1*
Cc1cc(N/N=C/c2cccc(Cl)c2)nc(NCc2ccccc2)n1 | -4.7 | 40.4* | 0.2 | -34.7 | 8.0 | 2.1 | 59.8*
COc1ccc(OC)c(NC(=O)C(=O)/C=C(\O)c2cc(OC)ccc2OC)c1 | 1.4 | 34.7* | 12.6 | 13.3 | 1.0 | 1.9 | 2.1
CCC(C)c1ccccc1NC(=O)COC(=O)c1ccc(C)c(NC(=O)c2ccco2)c1 (centres undefined) | 5.0 | 49.0* | -4.2 | -20.0 | -3.9 | 0.2 | -9.6
COc1cc(/C=C2\SC(=S)N(Nc3ccccc3)C2=O)cc(OC)c1OC | -0.8 | 33.3* | 8.0 | -11.1 | 1.5 | -6.3 | 40.2*
O=C(O)c1[nH]c2ccccc2c1C(c1cc(Br)ccc1O)c1c(C(=O)O)[nH]c2ccccc12 | 8.7 | 43.3* | 1.5 | 1.4 | 3.9 | -2.6 | 47.2*
O=C(CSc1nnc(-c2ccccc2)n1-c1ccccc1)NN=C/C=C\c1ccccc1[N+](=O)[O-] | . | 0.5 | -10.5 | . | -5.0 | . | .
CC(C)(C)OC(=O)N1CCC[C@@H]1C(=O)N1CCC[C@@H]1C(=O)NCc1ccccc1 | 2.8 | 0.0 | 1.8 | . | -1.6 | . | .
SMILES | TCR-CD3 inh | mABHD4 FP | PRMT1 inh | HTRA1 inh | SIAE inh | PAD4 FP inh | ABHD4 confirm
CN1/C(=C\C(=O)c2ccco2)C(C)(C)c2ccccc21 | -10.0 | -53.0 | 2.6 | -80.5 | -22.4 | -32.4 | .
CCC(C)Sc1cc(-c2nc3ccccn3c2NC2CCCCC2)ccc1OC (centres undefined) | 6.1 | 47.3* | 0.6 | -20.7 | 10.0 | -0.5 | 44.9*
CCc1cc(C(=O)N=Nc2c(O)[nH]c3ccc([N+](=O)[O-])cc23)c2ccccc2n1 | 7.7 | 40.4* | 0.8 | 6.6 | 1.7 | -7.1 | 41.4*
CCCC1=Nc2cc(C(=O)N3CCCC3)ccc2Sc2ccc(C)cc21 | 0.5 | 31.9* | -0.1 | -37.3 | -5.1 | 2.6 | 27.4
CCCCOc1ccc2c(c1)C(=O)c1cc(O)ccc1-2 | 4.8 | 43.6* | 2.4 | 34.8 | 9.4 | 2.3 | 53.6*
Cc1ccc(N=Nc2ccc3ccccc3c2O)cc1 | -4.8 | -0.9 | 4.2 | 11.0 | -7.1 | -5.7 | .
Cc1cccc(Nc2nc(NCc3ccco3)c3ccccc3n2)c1 | 6.0 | 39.3* | 2.2 | -25.2 | 22.6* | -11.4 | 46.0*
CN(C)c1ccc2nc3ccc(=[N+](C)C)cc-3sc2c1 | 7.1 | 31.1* | 6.6 | 17.0 | 7.2 | -2.7 | 14.1
Nc1ccc(NC(=O)c2ccc(C(=O)Nc3ccc(N)cc3)cc2)cc1 | -5.2 | -15.1 | 6.3 | -5.8 | -4.5 | -2.5 | .
C(=NNc1ccc2ccccc2n1)c1ccccn1 | -5.4 | 44.5* | -0.8 | . | 7.2 | . | 12.5
COc1ccc(-n2c(SCC(=O)Nc3ccccc3-c3ccccc3)nnc2-c2ccccn2)cc1 | . | -3.3 | -5.6 | . | 1.2 | . | .
CCOC(=O)c1c(-c2ccc(-c3ccccc3)cc2)csc1NC(=O)CNCCN(C)C | -9.1 | 30.2* | 3.0 | 30.0 | 11.0 | -2.1 | 43.1*
COc1cnc(-c2ccccc2)c(-c2ccccc2)n1 | -1.9 | -10.7 | 3.5 | -3.0 | -4.7 | -2.4 | .
CC1=Nc2nc(N3CCCCC3)c(C#N)c3c4c(nc(c23)N1)N(c1ccc(C(C)C)cc1)C(=O)C4 | 5.2 | 43.9* | 6.7 | 2.4 | 5.8 | 10.7 | 42.1*
N#Cc1ccc(NC(=O)OC2CCC23CCC(c2ccccc2)CC3)cc1 (centres undefined) | . | -44.1 | 2.4 | . | -25.6 | . | .
CCC(C)C(=O)Nc1nnc(SCC(=O)NC(C)(C)C)s1 (centres undefined) | -3.3 | 2.7 | 1.7 | 0.4 | -6.0 | -1.4 | .
Nc1[nH]n2c(=O)cc(-c3ccccc3)nc2c1N=Nc1ccc(S(N)(=O)=O)cc1 | -7.4 | 32.3* | 5.8 | 13.9 | -7.8 | -8.1 | 36.9*
O=C(Nc1ccc(C(F)(F)F)cc1)OC1CCC12CCC(c1ccccc1)CC2 (centres undefined) | . | -16.6 | -2.4 | . | 1.6 | . | .
Cc1[nH]n(-c2ccccc2)c(=O)c1C(c1ccccc1C(=O)O)c1c(C)[nH]n(-c2ccccc2)c1=O | 2.9 | 4.9 | -3.2 | -3.9 | 0.7 | -3.5 | .
Cn1c(/C=C/c2ccc(Cl)cc2)nc2ccccc2c1=O | 4.6 | 57.0* | -0.1 | 0.4 | -2.3 | -0.8 | -18.3
CCOc1ccc(CCNC(=O)/C=C/c2ccco2)cc1OCC | -8.3 | -4.1 | 13.7 | 6.0 | 0.5 | . | .
Cc1ccccc1NC(=O)[C@H]1CC(=O)O[C@@H]1c1ccccc1 | . | 2.5 | -0.8 | . | 3.8 | . | .
O=C(N1CCC(Cc2ccccc2)CC1)n1ncc(C(O)(c2ccccc2)c2ccccc2)n1 | . | 76.6* | 3.2 | . | -3.2 | . | 68.8*

High-throughput results: PubChem, The Scripps Research Institute Molecular Screening Center
